According to publication PMC7159910 (Science Advances, 2020):

Columns and labels:
[1] = tested on: PHF20L1 expression in MDA-MB-231 cells; assay: Western blotting of PHF20L1 in cells exposed to CoCl2; type: cell-based, human; conditions: MDA-MB-231 cells exposed to CoCl2
Outline: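 MDA-MB-231 cells, grown in L-15 medium with 10% FBS at 37°C without CO2, treated with CoCl2 as hypoxia mimic; lysates immunoblotted for PHF20L1 and for HIF1α as hypoxia marker.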

PHF20L1 TUDOR domain = assay: ITC

Row | Compound | induction of PHF20L1 protein by hypoxia activator [1] | Kd (PHF20L1 TUDOR domain) [µM]
1 | [Cl][Co][Cl] [CoCl2, cobalt chloride] | PHF20L1 was indeed induced | 
2 | H3K27me2 peptide (ITC) |  | 73.6
